This note sets out measurements from ChEMBL document CHEMBL1153737, “Synthesis and antiprotozoal activity of 4-arylcoumarins” (Eur J Med Chem, 2010).

Series [1] has as its system Leishmania donovani. In words: Antileishmanial activity against Leishmania donovani MHOM/IN/80/DD8 promastigotes assessed as parasite viability after 48 hrs by Alamar blue assay. The class given is functional, organism-based. The settings on record: MHOM/IN/80/DD8, 48 h. Summed up: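 Late log-phase promastigotes in complete RPMI (10% FCS, L-glutamine/penicillin–streptomycin) with 10% Alamar Blue and a range of compound concentrations, final DMSO <0.5%. Incubated 48 h at 27 °C. Viability read as Alamar Blue reduction by absorbance at 570 and 630 nm.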

Series [2] relates to Leishmania donovani. In words: Antileishmanial activity against Leishmania donovani MHOM/IN/80/DD8 amastigotes infected in human THP1 cells assessed as decrease of infected macrophages after 72 hrs by Giemsa staining. It is filed as functional, organism-based. The conditions noted are these: MHOM/IN/80/DD8, THP-1, 72 h. Summed up: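 THP1 monocytes (10⁵ cells/ml) differentiated to adherent macrophages with phorbol myristate acetate in complete RPMI, 48 h at 37 °C, 6% CO₂. Infected with stationary-phase promastigotes at cell:parasite ratio 1/10 for 24 h, then washed four times. Compound dilutions added in duplicate chambers for 72 h at 37 °C. Cells methanol-fixed and Giemsa-stained. Amphotericin B and DMSO controls included.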

A further series deals with Plasmodium falciparum. The series can be described thus: Antiplasmodial activity against multidrug-resistant Plasmodium falciparum W2 infected human erythrocytes after 48 hrs by flow cytometry. The class given is functional, organism-based. The conditions noted are these: W2, 48 h.
Another series relates to THP-1. In words: Cytotoxicity against human THP1 cells assessed as cell viability after 72 hrs by Alamar blue assay. The class given is cell-based. The settings on record: THP-1, 72 h.
The nature of series [3]: Selectivity index, ratio of IC50 for human THP1 cells to IC50 for Leishmania donovani MHOM/IN/80/DD8 amastigotes. It is filed as toxicity, cell-based, THP-1. The conditions noted are these: read-out: Ratio IC50. An outline of the steps:
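SI Ama computed as IC50 on THP1 cells divided by IC50 on intracellular L. donovani amastigotes, with amastigote IC50 taken from three independent experiments.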

A short description of series [4]: Selectivity index, ratio of IC50 for human THP1 cells to IC50 for Plasmodium falciparum W2. The class given is toxicity, cell-based, THP-1. The conditions noted are these: read-out: Ratio IC50.

SMILES strings stand for the structures. pIC50: −log10 of the molar value.

Regarding `COc1cc2oc(=O)cc(-c3ccc(O)cc3)c2cc1OC`, the negative logarithm of the IC50 (pIC50) in the series on Leishmania donovani [1], in the series with Leishmania donovani [2], in the series on Plasmodium falciparum and with THP-1 was less than 4.17 throughout.

Take `COc1ccc(-c2cc(=O)oc3cc(OC)c(OC)cc23)cc1OC`: the selectivity ratio in series [3] was greater than 265. For the same compound, the pIC50 in the series on Leishmania donovani [1] is less than 3.53; with Leishmania donovani [2], 5.96; in the series with Plasmodium falciparum, less than 3.93; in the series with THP-1, less than 3.53.

On to `COc1ccc(-c2cc(=O)oc3ccccc23)cc1OC`, for which the selectivity ratio was greater than 6.7 in series [3] and greater than 14.7 in series [4]. The negative logarithm of the IC50 (pIC50) in the series with Leishmania donovani [1] was less than 3.75; in the series on Leishmania donovani [2] it was 4.58; in the series on Plasmodium falciparum, 4.92; in the series with THP-1 it was less than 3.75.

Turning to `COc1ccc2c(-c3ccc(OC)c(OC)c3)cc(=O)oc2c1`, the selectivity ratio in series [4] turned out to be 1. Also, the negative logarithm of the IC50 (pIC50) was 4.59 in the series on Leishmania donovani [1], less than 4.60 with Leishmania donovani [2], 4.19 in the series on Plasmodium falciparum and 4.19 in the series on THP-1.

`COc1ccc2oc(=O)cc(-c3ccc(OC)c(OC)c3)c2c1`: the selectivity ratio in series [3] was greater than 29.6. Besides, the pIC50 in the series on Leishmania donovani [1] is less than 3.80; with Leishmania donovani [2] it was 5.27; in the series on Plasmodium falciparum it was less than 3.80; in the series with THP-1, less than 3.80.

For the compound `COc1ccc(-c2cc(=O)oc3cc(OC)c(OC)c(OC)c23)cc1OC`, the selectivity ratio in series [3] is 18.1; in series [4], 3. Further, the negative logarithm of the IC50 (pIC50) is less than 4.11 in the series with Leishmania donovani [1], 5.37 in the series with Leishmania donovani [2], 4.59 in the series on Plasmodium falciparum and 4.11 with THP-1.

On to `COc1cc(-c2cc(=O)oc3cc(OC)c(OC)cc23)ccc1O`, for which the selectivity ratio in series [3] was greater than 4.5; in series [4], greater than 6.1. Further, the negative logarithm of the IC50 (pIC50) in the series with Leishmania donovani [1] is 4.03; in the series on Leishmania donovani [2] it was 4.52; in the series with Plasmodium falciparum it was 4.65; in the series with THP-1, less than 3.86.

On to `C[C@@H]1[C@H](O)[C@@H](C)/C=C/C=C/C=C/C=C/C=C/C=C/C=C/[C@H](O[C@@H]2O[C@H](C)[C@@H](O)[C@H](N)[C@@H]2O)C[C@@H]2O[C@](O)(C[C@@H](O)C[C@@H](O)[C@H](O)CC[C@@H](O)C[C@@H](O)CC(=O)O[C@H]1C)C[C@H](O)[C@H]2C(=O)O` [AMPHOTERICIN B], for which the selectivity ratio in series [3] turned out to be 140. Moreover, the pIC50 in the series on Leishmania donovani [2] is 7.00; in the series on THP-1, 4.85.
